Data set [1] addresses T1, Monoacylglycerol lipase ABHD6 (Mus musculus) (UniProt Q8R2Y0).
T1 sequence (whole entry): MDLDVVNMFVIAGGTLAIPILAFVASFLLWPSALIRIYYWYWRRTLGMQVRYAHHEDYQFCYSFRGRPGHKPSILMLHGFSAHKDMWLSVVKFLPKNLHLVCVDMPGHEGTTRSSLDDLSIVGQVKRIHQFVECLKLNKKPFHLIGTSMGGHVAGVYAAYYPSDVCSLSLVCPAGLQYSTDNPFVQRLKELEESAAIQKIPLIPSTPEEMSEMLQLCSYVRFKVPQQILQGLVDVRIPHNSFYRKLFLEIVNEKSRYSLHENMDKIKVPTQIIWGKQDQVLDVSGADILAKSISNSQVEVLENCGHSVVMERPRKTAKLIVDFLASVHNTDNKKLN
Put plainly: Inhibition of ABHD6 in mouse brain membrane up to 30 uM preincubated for 25 mins followed by TAMRA-FP labeling addition and measured after 5 mins by competitive ABPP based analysis. The format is cell membranes. The conditions noted are these: dose microM <=30, time 30.0 min. The procedure, abridged: (§1)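 Mouse brain membranes, 4 mg/mL in PBS, preincubated 25 min at 25 °C with compound at 10 µM or a range of concentrations. Labelled 5 min with TAMRA-FP at 125 nM final. Proteins resolved on 11% SDS-PAGE and scanned for fluorescence.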

The target in data set [2] is Cannabinoid receptor 1 (CB1) (Homo sapiens, UniProt P21554). Put plainly: Displacement of [3H]CP55940 from human CB1 receptor at 10 uM incubated for 90 mins by radioligand binding assay. The conditions noted are these: probe [3H]CP55940. In short, it runs like this:
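Membranes expressing hCB1 or hCB2 in 50 mM Tris-HCl, 2.5 mM EDTA, 5 mM MgCl2, 0.5% BSA, pH 7.4, incubated with compound and 0.5 nM [3H]CP55,940 for 90 min at 30 °C. Nonspecific binding with 10 µM […]; filtered and counted. Screening at 10 µM; two experiments in triplicate.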
A general note: Loss of bound radioactivity is the signal in a displacement assay; it reports binding, not function.

A further data set concerns the target T2, Monoglyceride lipase (Homo sapiens, UniProt Q99685).
T2 sequence (Q99685 whole entry): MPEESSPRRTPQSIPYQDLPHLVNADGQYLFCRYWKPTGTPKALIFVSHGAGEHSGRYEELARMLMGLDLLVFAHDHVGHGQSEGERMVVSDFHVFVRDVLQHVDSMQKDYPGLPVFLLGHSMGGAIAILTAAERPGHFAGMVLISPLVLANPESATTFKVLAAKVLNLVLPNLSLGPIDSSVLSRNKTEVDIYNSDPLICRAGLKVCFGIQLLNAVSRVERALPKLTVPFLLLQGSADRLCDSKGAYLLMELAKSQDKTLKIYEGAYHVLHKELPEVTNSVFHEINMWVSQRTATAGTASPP
Nature of the data set: Inhibition of human recombinant MAGL using 4-nitrophenylacetate as substrate incubated for 30 mins by microplate reader assay. The procedure, abridged: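 Human recombinant MAGL, 11 ng/well, in 10 mM Tris pH 7.2 with 1 mM EDTA and 0.1 mg/mL BSA, at room temperature. 4-NPA 133.3 µM stock added; enzyme added last. Absorbance at 405 nm after 30 min, minus a no-enzyme blank for each concentration. Sigmoidal fit; duplicates of three independent experiments.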

The subject of a further data set is SK-OV-3. Put plainly: Antiproliferative activity against human SKOV3 cells as reduction in cell growth measured after 96 hrs by Celltiter-glo luminescent assay. The format is functional, cell-based. As to conditions: SK-OV-3, 96 h. In short, it runs like this:
(§2)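 Cell lines kept at 37 °C, 5% CO2; 5 × 10^2 cells per well, compound added the day after seeding at 200 to 0.02 µM. Viability read after 96 h by CellTiter-Glo luminescence. IC50 from logistic dose-response curves, in triplicate; error bars are SD.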

Data set [3] addresses T3, Fatty-acid amide hydrolase 1 (Mus musculus) (UniProt O08914).
T3 sequence (whole entry): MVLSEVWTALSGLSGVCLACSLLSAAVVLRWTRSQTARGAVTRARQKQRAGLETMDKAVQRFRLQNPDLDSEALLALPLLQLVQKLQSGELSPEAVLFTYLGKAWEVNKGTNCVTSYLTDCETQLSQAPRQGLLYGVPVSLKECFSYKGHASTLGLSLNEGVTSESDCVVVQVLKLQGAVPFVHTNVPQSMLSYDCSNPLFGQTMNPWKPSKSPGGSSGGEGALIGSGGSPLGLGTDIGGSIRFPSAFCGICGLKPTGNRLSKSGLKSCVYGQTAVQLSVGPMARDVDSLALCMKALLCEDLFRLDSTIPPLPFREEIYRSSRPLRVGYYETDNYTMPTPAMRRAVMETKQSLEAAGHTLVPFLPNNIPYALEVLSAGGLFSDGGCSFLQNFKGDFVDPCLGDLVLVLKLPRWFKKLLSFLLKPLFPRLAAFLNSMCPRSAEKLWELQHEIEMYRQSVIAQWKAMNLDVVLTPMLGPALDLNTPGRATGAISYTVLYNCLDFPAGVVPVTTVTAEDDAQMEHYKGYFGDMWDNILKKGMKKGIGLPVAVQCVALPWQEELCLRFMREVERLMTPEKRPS
Nature of the data set: Inhibition of FAAH in mouse brain membrane up to 30 uM preincubated for 25 mins followed by TAMRA-FP labeling addition and measured after 5 mins by competitive ABPP based analysis. As to conditions: dose microM <=30, time 30.0 min. The data set is classed as cell membranes. In short, it runs like this: as §1

A short description of data set [4]: Cytotoxicity against cancer-derived human organoids in HGSOC patient assessed as reduction in cell viability up to 100 uM measured after 96 hrs by Celltiter-glo luminescent assay. The format is functional, Neoplasm. As to conditions: dose microM <=100. The procedure, abridged:
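Organoids from three HGSOC patients. Tissue digested with 2 mg/mL collagenase for 30 min, embedded in BME matrix and cultured. Treated at 100 µM, with carboplatin as positive control. Viability read by CellTiter-Glo luminescence.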

A further data set has as its system Caov-3 cell line. Nature of the data set: Antiproliferative activity against human CAOV3 cells as reduction in cell growth measured after 96 hrs by Celltiter-glo luminescent assay. The data set is classed as functional, cell-based. The conditions noted are these: Caov-3, 96 h. In short, it runs like this:
as §2

Structures are written as SMILES. Activity calls are given as the source filed them. No cut-off for these calls is given here.

Sequence of Cannabinoid receptor 1 (CB1) (P21554 whole entry): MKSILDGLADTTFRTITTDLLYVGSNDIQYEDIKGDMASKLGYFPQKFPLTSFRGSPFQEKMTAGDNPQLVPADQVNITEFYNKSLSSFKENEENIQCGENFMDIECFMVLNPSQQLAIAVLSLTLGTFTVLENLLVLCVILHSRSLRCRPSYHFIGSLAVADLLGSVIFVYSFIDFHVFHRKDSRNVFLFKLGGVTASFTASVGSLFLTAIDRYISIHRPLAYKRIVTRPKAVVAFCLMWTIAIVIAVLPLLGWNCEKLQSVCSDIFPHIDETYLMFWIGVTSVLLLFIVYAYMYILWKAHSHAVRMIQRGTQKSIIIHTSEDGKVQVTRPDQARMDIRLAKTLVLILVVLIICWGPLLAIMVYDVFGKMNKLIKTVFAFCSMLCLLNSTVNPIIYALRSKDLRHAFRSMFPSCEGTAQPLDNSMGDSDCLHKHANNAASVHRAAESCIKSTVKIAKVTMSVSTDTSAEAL

Consider `O=C(c1ccc(Sc2ccccc2)cc1)C1CCN(C(=O)c2cc(O)c(F)cc2F)CC1`, for which the inhibition entry in data set [1] and in data set [3] was “inactive” each time. In addition, in data set [2], the inhibition (usually the share of the control response that was lost under treatment) at 1.5 h, 10 µM is less than 10%. Besides, the results for the IC50 at Monoglyceride lipase, in the data set on SK-OV-3 and in the data set with Caov-3 cell line were 0.018 µM, 11 µM and 42 µM, respectively. The “inhibition (INH)” value in data set [4] was found to be 42%.
For the compound `O=C(c1ccc(Cc2ccccc2)cc1)C1CCN(C(=O)c2cc(O)c(F)cc2F)CC1`, the inhibition result in data set [1] and in data set [3] was “inactive” each time. For the same compound, in data set [2], the inhibition at 1.5 h, 10 µM was less than 10%. Moreover, the IC50 (in general, the concentration at which inhibition is half-maximal) at Monoglyceride lipase stood at 0.036 µM; with SK-OV-3, 12 µM; in the data set on Caov-3 cell line it was 44 µM. The “inhibition (INH)” value in data set [4] is on record as 18%.
With `O=C(c1ccc(Cc2ccccc2)cc1)C1CCN(C(=O)c2cc(O)ccc2F)CC1`, the inhibition entry in data set [1] and in data set [3] was “inactive” throughout. In data set [2], this compound returned an inhibition at 1.5 h, 10 µM of less than 10%. The concentration for half-maximal inhibition (IC50) came out at 0.049 µM at Monoglyceride lipase, 8 µM with SK-OV-3 and 70 µM in the data set with Caov-3 cell line. In data set [4], the “inhibition (INH)” value amounted to 42%.
`O=C(c1ccc(Sc2ccccc2)cc1)C1CCN(C(=O)c2cc(O)ccc2F)CC1`: the inhibition entry in data set [1] and in data set [3] was “inactive” throughout. The compound further displayed an inhibition at 1.5 h, 10 µM in data set [2] of less than 10%. Moreover, the results for the concentration for half-maximal inhibition (IC50) at Monoglyceride lipase, in the data set on SK-OV-3 and in the data set with Caov-3 cell line were 0.03 µM, 4.6 µM and 34 µM, respectively. In addition, in data set [4], the “inhibition (INH)” value turned out to be 42%.

For the origin of these results see ChEMBL document CHEMBL4732057, “Design, synthesis and biological evaluation of second-generation benzoylpiperidine derivatives as reversible monoacylglycerol lipase (MAGL) inhibitors” (Eur J Med Chem, 2021).
